Data on two compounds can be found in ChEMBL document CHEMBL2177033, “N-substituted phenoxazine and acridone derivatives: structure-activity relationships of potent P2X4 receptor antagonists” (J Med Chem, 2012).

Data set [1] deals with T1, P2X purinoceptor 4 (Mus musculus) (UniProt Q9JJX6).
T1 sequence (whole entry): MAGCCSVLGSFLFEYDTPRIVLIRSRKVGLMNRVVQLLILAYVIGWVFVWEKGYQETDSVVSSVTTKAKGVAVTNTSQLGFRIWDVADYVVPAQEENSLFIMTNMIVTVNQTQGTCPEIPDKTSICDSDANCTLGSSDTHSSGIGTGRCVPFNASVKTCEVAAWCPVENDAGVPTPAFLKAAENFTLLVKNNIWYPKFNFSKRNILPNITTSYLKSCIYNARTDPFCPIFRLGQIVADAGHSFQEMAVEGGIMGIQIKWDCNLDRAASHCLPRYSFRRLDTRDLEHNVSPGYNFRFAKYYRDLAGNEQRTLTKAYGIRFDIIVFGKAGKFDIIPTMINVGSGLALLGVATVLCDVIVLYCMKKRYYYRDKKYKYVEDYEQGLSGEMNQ
Description: Antagonist activity at mouse P2X4 receptor at 10 uM by cell-based calcium influx assay. The format is functional. The arrangement: scale not given: the % may be the effect or the level left. In outline: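 Ca2+ influx in 1321N1 astrocytoma cells stably expressing the receptor; P2X1 and P2X3 used as chimeras carrying the P2X2 N-terminus and TM1 to abolish fast desensitization. Confluent cells loaded with Fluo-4 AM (2.4 μM) in HBSS/10 mM HEPES pH 7.3, 1% Pluronic F127, 1 h at 23 °C, then washed. Compound in DMSO (final ≤1%) added 30 min before ATP at EC80. Fluorescence read at 520 nm for 30 s. ≥3 independent experiments in duplicate.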

A further data set deals with P2X purinoceptor 4 (Homo sapiens, UniProt Q99571). Description: Antagonist activity at human P2X4 receptor expressed in 1321N1 cells assessed as inhibition of ATP-induced cytosolic calcium influx preincubated at 10 uM for 30 mins before ATP treatment by Fluo-4 AM fluorescence method. The class given is functional, cell-based.
Chain of P2X purinoceptor 4 (Q99571 whole entry): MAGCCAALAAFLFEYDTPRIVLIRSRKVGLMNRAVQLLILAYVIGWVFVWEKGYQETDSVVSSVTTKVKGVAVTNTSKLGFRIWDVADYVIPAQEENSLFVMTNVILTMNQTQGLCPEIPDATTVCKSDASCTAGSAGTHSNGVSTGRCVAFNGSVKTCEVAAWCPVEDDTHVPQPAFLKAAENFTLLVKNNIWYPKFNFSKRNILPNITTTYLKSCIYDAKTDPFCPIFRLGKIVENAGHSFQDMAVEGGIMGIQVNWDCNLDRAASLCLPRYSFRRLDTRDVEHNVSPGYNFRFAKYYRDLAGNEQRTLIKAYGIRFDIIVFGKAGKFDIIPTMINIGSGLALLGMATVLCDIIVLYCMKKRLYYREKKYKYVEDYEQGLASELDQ
The nature of data set [2]: Hydrolytic stability of the compound in DMSO/NaHCO3 at pH 8.4 after 6 hrs at 37 degC by LC-MS analysis. The class given is physicochemical. The following applies: pH 8.4, 6 h. In outline:
(§1)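 Compound solution stirred 6 h under one of three conditions: 100 μM in DMSO/aqueous HCl pH 1 (1:4) at room temperature; 100 μM in DMSO/HBSS pH 7.4 (1:4) at 80 °C; or 10 μM in DMSO/aqueous NaHCO3 pH 8.4 (2.5:97.5) at 37 °C.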

The nature of data set [3]: Hydrolytic stability of the compound in DMSO/HCL at pH 1 at 100 uM after 6 hrs at room temperature by LC-MS analysis. The format is physicochemical. The note with it: pH 1, 6 h. In outline: as §1
Data set [4] is described as follows: Hydrolytic stability of the compound in DMSO/HBSS at pH 7.4 after 6 hrs at 80 degC by LC-MS analysis. The class given is physicochemical. The following applies: pH 7.4, 6 h. In short, it runs like this: as §1

`O=C(NCCc1ccccc1)N1c2ccccc2Oc2ccccc21`: in data set [1], the Activity is 5%.

`O=C(OCc1ccccc1)N1c2ccccc2Oc2ccccc21`: at P2X purinoceptor 4, the inhibition (as a rule, the drop in the measured response relative to a control, in per cent) is 77%. Also, the Stability entry in data set [2], in data set [3] and in data set [4] was “Stable” throughout.
